Assay results published in paper PMC11565791 (bioRxiv, 2025).

B1: pSwi6^S18/24A: phospho-mutant protein, S18 and S24 mutated to alanines, co-expressed with CKII (protein)
chain: MKKGGVRSYRRSSTSKRAVIDDDAEPELPSMTKEAIASHKADSGSSDNEVESDHESKSSSKKLKENAKEEEGGEEEEEDEYVVEKVLKHRMARKGGGYEYLLKWEGYDDPSDNTWSSEADCSGCKQLIEAYWNEHGGRPEPSKRKRTARPKKPEAKEPSPKSRKTDEDKHDKDSNEKIEDVNEKTIKFADKSQEEFNENGPPSGQPNGHIESDNESKSPSQKESNESEDIQIAETPSNVTPKKKPSPEVPKLPDNRELTVKQVENYDSWEDLVSSIDTIERKDDGTLEIYLTWKNGAISHHPSTITNKKCPQKMLQFYESHLTFRENE
modifications: left off: 6xHis, N-terminal, cleaved

How the values were obtained:
[1] = test system: H3K9 methylation states; settings: faster than H3K9me2 to me3; ref Al-Sady et al. 2013; cited from earlier work
[2] = test system: H3K9me0 mononucleosomes; assay: Fluorescence polarization, H3K9me0 mononucleosome; assay type: binding; settings: Figure 7C, SFigure 10D
Method in brief: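 Reconstituted H3K9me0 mononucleosomes on fluorescein-labelled 601 DNA were fixed at 25 nM. Purified Swi6, either unphosphorylated or co-expressed with casein kinase II catalytic subunits, was titrated at 0–200 μM. Fluorescence polarization was read at ex 485 / em 528 nm and fitted to a Kd equation.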

[3] = test system: H3Kc9me3 mononucleosomes; assay: Fluorescence polarization, H3Kc9me3; assay type: binding; settings: Figure 7C, SFigure 10D
[4] = test system: Clr4 (H3K9me2 mononucleosome substrate); assay: Single turnover H3K9me2 to H3K9me3 conversion by Clr4; assay type: biochemical, S. pombe; settings: 5 μM Clr4, 1 mM SAM, 500 nM H3K9me2 nucleosomes, 25°C
Method in brief: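 Purified Clr4 (5 μM) was preincubated for 5 min at 25°C with 1 mM SAM and varying Swi6 concentrations (unphosphorylated or phosphorylated). Reactions were started by adding commercial H3K9me2 nucleosomes to 500 nM. Timepoints were stopped by boiling in Laemmli buffer, run on 18% SDS-PAGE and blotted for H3K9me3 and H4. Signals were quantified against H3K9me3 nucleosome standard curves and fitted to a single exponential rise.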

[5] = test system: Swi6 oligomerization; assay: Glutaraldehyde crosslinking western, oligomerization; assay type: biochemical; settings: 0.01% glutaraldehyde, 2 h, room temperature; compared to pSwi6; Figure 7B
Method in brief: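 Purified Swi6 in storage buffer (25 mM HEPES pH 7.5, 100 mM KCl, 10% glycerol, 10 mM βME) was tested at various protein concentrations. It was crosslinked with 0.01% glutaraldehyde for 2 h at room temperature, then quenched with 50 mM Tris pH 7.4. Samples were diluted to 4.2 μM, run on 4–12% Tris-glycine gradient gels and analysed by western blot with fluorescent detection.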

Molecule | rate of H3K9me0 to me1 and me1 to me2 conversion relative to me2 to me3 [1] | increase in affinity towards H3K9me0 nucleosome versus pSwi6 [2] | increase in affinity towards H3Kc9me3 nucleosome versus pSwi6 [3] | effect on conversion of H3K9me2 to H3K9me3 by Clr4 [4] | propensity to oligomerize [5]
Clr4: H3K9 methylase of S. pombe | 10 X | – | – | – | –
B1 | – | 4.5 X | 2.6 X | decrease in tri-methylation | strongly decreased propensity to oligomerize
